In brackets after ≈: the same amount, converted by molar mass. Activity calls are given as the source filed them. The calls are words filed in the database; no cut-off is given here.
Assays:
[1] = test system: Mycobacterium kansasii; assay: Antimycobacterial activity against Mycobacterium kansasii 6509/96 after 7 days; assay type: functional; settings: 6509/96, 168 h
In short: (§1)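 Micromethod MIC in Šula's semisynthetic medium at 37 °C. Compounds added in DMSO at 1000 down to 0.032 µmol/L. Isoniazid standard in sterile water at 0.5–250 µmol/L. Inocula: H37Rv 10^3, M. avium 10^5, M. kansasii 10^4. Read at 14 and 21 d, plus 7 d for M. kansasii.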

[2] = test system: HepG2; assay: Cytotoxicity against human HepG2 cells after 24 hrs by CellTiter assay; assay type: cell-based; settings: HepG2, 24 h
In short: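 HepG2 cells (passage 27–33) in MEM with 10% FBS, L-glutamine and NEAA, seeded at 1×10^4 per well. Treated next day with compounds at 0.1–100 µM (or 0.1–25 µmol/L), triplicates, <1% DMSO, for 24 h at 37 °C, 5% CO2. MTS reagent added for 2 h, absorbance read at 490 nm. IC50 taken against untreated (100%) and 10% DMSO (0%) controls.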

[3] = test system: Nakaseomyces glabratus; assay: Antifungal activity against Candida glabrata 20/I at 500 micromol/L after 24 to 48 hrs by broth microdilution method; assay type: functional, organism-based
In short: (§2)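 Broth microdilution in RPMI 1640 with glutamine, fluconazole as reference. For yeasts, MIC is ≥80% growth reduction (IC80) versus control. For filamentous fungi, the value is expressed as IC50. Readings at 24 and 48 h.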

[4] = test system: Pichia kudriavzevii; assay: Antifungal activity against Candida krusei E28 after 48 hrs by broth microdilution method; assay type: functional; settings: E28, 48 h; in short: as §2
[5] = test system: Mycobacterium avium; assay: Antimycobacterial activity against isoniazid, rifampicin, ethambutol and ofloxacin-resistant Mycobacterium avium My 330/88 after 14 days; assay type: functional; settings: My 330/88, 336 h; in short: as §1
[6] = test system: Trichosporon asahii; assay: Antifungal activity against Trichosporon asahii 1188 after 24 hrs by broth microdilution method; assay type: functional; settings: Trichosporon asahii, 1188, 24 h; in short: as §2
[7] = test system: Aspergillus fumigatus; assay: Antifungal activity against Aspergillus fumigatus 231 after 48 hrs by broth microdilution method; assay type: functional; settings: Aspergillus fumigatus, 231, 48 h; in short: as §2
[8] = test system: Lichtheimia corymbifera; assay: Antifungal activity against Absidia corymbifera 272 after 24 hrs by broth microdilution method; assay type: functional; settings: Lichtheimia corymbifera, 272, 24 h; in short: as §2
[9] = test system: Trichosporon asahii; assay: Antifungal activity against Trichosporon asahii 1188 after 48 hrs by broth microdilution method; assay type: functional; settings: Trichosporon asahii, 1188, 48 h; in short: as §2
[10] = test system: Pseudomonas aeruginosa; assay: Antibacterial activity against Pseudomonas aeruginosa CCM 1961 at 500 micromol/L after 24 to 48 hrs by broth microdilution method; assay type: functional, organism-based
In short: (§3)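 Broth microdilution in Mueller–Hinton broth, compounds dissolved in DMSO, tested over a dilution series from 500 downward. MIC taken as ≥95% growth reduction (IC95) versus drug-free control. Benzylpenicillin comparator. Readings at 24 and 48 h.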

[11] = test system: Mycobacterium kansasii; assay: Antimycobacterial activity against Mycobacterium kansasii My 235/80 after 14 days; assay type: functional; settings: My 235/80, 336 h; in short: as §1
[12] = test system: Staphylococcus epidermidis; assay: Antibacterial activity against Staphylococcus epidermidis H 6966/08 after 48 hrs by broth microdilution method; assay type: functional; settings: H 6966/08, 48 h; in short: as §3
[13] = test system: Staphylococcus aureus; assay: Antibacterial activity against Staphylococcus aureus CCM 4516/08 after 48 hrs by broth microdilution method; assay type: functional; settings: CCM 4516/08, 48 h; in short: as §3
[14] = test system: Enterococcus sp.; assay: Antibacterial activity against Enterococcus sp. J 14365/08 at 500 micromol/L after 24 to 48 hrs by broth microdilution method; assay type: functional, organism-based; in short: as §3
[15] = test system: Mycobacterium avium; assay: Antimycobacterial activity against isoniazid, rifampicin, ethambutol and ofloxacin-resistant Mycobacterium avium My 330/88 after 21 days; assay type: functional; settings: My 330/88, 504 h; in short: as §1
[16] = test system: Klebsiella pneumoniae; assay: Antibacterial activity against ESBL-positive Klebsiella pneumoniae J 14368/08 at 500 micromol/L after 24 to 48 hrs by broth microdilution method; assay type: functional, organism-based; in short: as §3
[17] = test system: Pichia kudriavzevii; assay: Antifungal activity against Candida krusei E28 after 24 hrs by broth microdilution method; assay type: functional; settings: E28, 24 h; in short: as §2
[18] = test system: Mycobacterium kansasii; assay: Antimycobacterial activity against Mycobacterium kansasii My 235/80 after 7 days; assay type: functional; settings: My 235/80, 168 h; in short: as §1
[19] = test system: Staphylococcus epidermidis; assay: Antibacterial activity against Staphylococcus epidermidis H 6966/08 after 24 hrs by broth microdilution method; assay type: functional; settings: H 6966/08, 24 h; in short: as §3
[20] = test system: Staphylococcus aureus; assay: Antibacterial activity against Staphylococcus aureus CCM 4516/08 after 24 hrs by broth microdilution method; assay type: functional; settings: CCM 4516/08, 24 h; in short: as §3
[21] = test system: Candida tropicalis; assay: Antifungal activity against Candida tropicalis 156 at 500 micromol/L after 24 to 48 hrs by broth microdilution method; assay type: functional, organism-based; in short: as §2
[22] = test system: Mycobacterium kansasii; assay: Antimycobacterial activity against Mycobacterium kansasii My 235/80 after 21 days; assay type: functional; settings: My 235/80, 504 h; in short: as §1
[23] = test system: Trichophyton mentagrophytes; assay: Antifungal activity against Trichophyton mentagrophytes 445 after 120 hrs by broth microdilution method; assay type: functional; settings: Trichophyton mentagrophytes, 445, 120 h
In short: (§4)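 Filamentous dermatophyte tested by broth microdilution in RPMI 1640 with glutamine, fluconazole as reference. Value expressed as IC50 relative to growth control. Read at 72 and 120 h.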

[24] = test system: Mycobacterium kansasii; assay: Antimycobacterial activity against Mycobacterium kansasii 6509/96 after 21 days; assay type: functional; settings: 6509/96, 504 h; in short: as §1
[25] = test system: Staphylococcus aureus; assay: Antibacterial activity against methicillin-resistant Staphylococcus aureus H 5996/08 after 24 hrs by broth microdilution method; assay type: functional; settings: H 5996/08, 24 h; in short: as §3
[26] = test system: Trichophyton mentagrophytes; assay: Antifungal activity against Trichophyton mentagrophytes 445 after 72 hrs by broth microdilution method; assay type: functional; settings: Trichophyton mentagrophytes, 445, 72 h; in short: as §4
[27] = test system: Escherichia coli; assay: Antibacterial activity against Escherichia coli CCM 4517 at 500 micromol/L after 24 to 48 hrs by broth microdilution method; assay type: functional, organism-based; in short: as §3
[28] = test system: Lichtheimia corymbifera; assay: Antifungal activity against Absidia corymbifera 272 after 48 hrs by broth microdilution method; assay type: functional; settings: Lichtheimia corymbifera, 272, 48 h; in short: as §2
[29] = test system: Candida albicans; assay: Antifungal activity against Candida albicans ATCC 44859 after 48 hrs by broth microdilution method; assay type: functional; settings: ATCC 44859, 48 h; in short: as §2
[30] = test system: Aspergillus fumigatus; assay: Antifungal activity against Aspergillus fumigatus 231 after 24 hrs by broth microdilution method; assay type: functional; settings: Aspergillus fumigatus, 231, 24 h; in short: as §2
[31] = test system: Mycobacterium tuberculosis; assay: Antimycobacterial activity against Mycobacterium tuberculosis H37Rv My 331/88 after 21 days; assay type: functional; settings: H37Rv My 331/88, 504 h; in short: as §1
[32] = test system: Mycobacterium kansasii; assay: Antimycobacterial activity against Mycobacterium kansasii 6509/96 after 14 days; assay type: functional; settings: 6509/96, 336 h; in short: as §1
[33] = test system: Staphylococcus aureus; assay: Antibacterial activity against methicillin-resistant Staphylococcus aureus H 5996/08 after 48 hrs by broth microdilution method; assay type: functional; settings: H 5996/08, 48 h; in short: as §3
[34] = test system: Klebsiella pneumoniae; assay: Antibacterial activity against Klebsiella pneumoniae D 11750/08 at 500 micromol/L after 24 to 48 hrs by broth microdilution method; assay type: functional, organism-based; in short: as §3
[35] = test system: Mycobacterium tuberculosis; assay: Antimycobacterial activity against Mycobacterium tuberculosis H37Rv My 331/88 after 14 days; assay type: functional; settings: H37Rv My 331/88, 336 h; in short: as §1
[36] = test system: Candida albicans; assay: Antifungal activity against Candida albicans ATCC 44859 after 24 hrs by broth microdilution method; assay type: functional; settings: ATCC 44859, 24 h; in short: as §2

Compound	MIC [1] [µM]	MIC80 [4] [µM]	MIC [5] [µM]	MIC80 [6] [µM]	MIC50 [7] [µM]	MIC50 [8] [µM]	MIC80 [9] [µM]	MIC [11] [µM]	MIC95 [12] [µM]	MIC95 [13] [µM]	MIC [15] [µM]	MIC80 [17] [µM]	MIC [18] [µM]	MIC95 [19] [µM]	MIC95 [20] [µM]	MIC [22] [µM]	MIC50 [23] [µM]	MIC [24] [µM]	MIC95 [25] [µM]	MIC50 [26] [µM]	further results
CCOP(=O)(OCC)Oc1ccc(Br)cc1C(=O)Nc1ccc(Cl)c(Cl)c1	2 (≈ 0.994 µg/mL)	> 500	16 (≈ 7.95 µg/mL)	> 500	> 500	> 500	> 500	4 (≈ 1.99 µg/mL)	> 500	> 500	16 (≈ 7.95 µg/mL)	> 500	2 (≈ 0.994 µg/mL)	500 (≈ 249 µg/mL)	500 (≈ 249 µg/mL)	4 (≈ 1.99 µg/mL)	> 500	4 (≈ 1.99 µg/mL)	500 (≈ 249 µg/mL)	> 500	IC50 [2]: 2040 nM; Activity [3]: inactive; Activity [10]: inactive; Activity [14]: inactive; Activity [16]: inactive; Activity [21]: inactive; Activity [27]: inactive; MIC50 [28]: > 500 µM; MIC80 [29]: > 500 µM; MIC50 [30]: > 500 µM; MIC [31]: 1 µM (≈ 0.497 µg/mL); MIC [32]: 4 µM (≈ 1.99 µg/mL); MIC95 [33]: > 500 µM; Activity [34]: inactive; MIC [35]: 1 µM (≈ 0.497 µg/mL); MIC80 [36]: > 500 µM
OC(Cn1cncn1)(Cn1cncn1)c1ccc(F)cc1F [FLUCONAZOLE]		> 50		4 (≈ 1.23 µg/mL)	> 50	> 50	9 (≈ 2.76 µg/mL)					> 50					26 (≈ 7.96 µg/mL)			17 (≈ 5.21 µg/mL)	MIC50 [28]: > 50 µM; MIC80 [29]: 2 µM (≈ 0.613 µg/mL); MIC50 [30]: > 50 µM; MIC80 [36]: 1 µM (≈ 0.306 µg/mL)
NNC(=O)c1ccncc1 [ISONIAZID]	2 (≈ 0.274 µg/mL)		250 (≈ 34.3 µg/mL)					> 250			> 250		> 250			> 250		4 (≈ 0.549 µg/mL)			MIC [31]: 1 µM (≈ 0.137 µg/mL); MIC [32]: 4 µM (≈ 0.549 µg/mL); MIC [35]: 0.5 µM (≈ 0.0686 µg/mL)
CC1(C)S[C@@H]2[C@H](NC(=O)Cc3ccccc3)C(=O)N2[C@H]1C(=O)O [PENICILLIN G]									250 (≈ 83.6 µg/mL)	0.98 (≈ 0.328 µg/mL)				250 (≈ 83.6 µg/mL)	0.98 (≈ 0.328 µg/mL)				62.5 (≈ 20.9 µg/mL)		MIC95 [33]: 125 µM (≈ 41.8 µg/mL)

Reference: ChEMBL document CHEMBL3102784, “Salicylanilide diethyl phosphates: synthesis, antimicrobial activity and cytotoxicity” (Bioorg Med Chem, 2014)
